# Where “and” joins values, the source holds several entries; their conditions need not be identical. Identical values can stand only once.
# Test system: U2OS
# Experiment: Multiplex assay against U2OS
# Format: toxicity, cell-based
# Details: human, 12 h, 1 µM, compound concentration 1 uM
# Summary of the method: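 Per cents of healthy-nucleus cells form the tubulin, mitochondrial-mass and membrane-permeability phenotype values. Live cells were stained at seeding with Hoechst33342, BioTracker Green Microtubule Cytoskeleton Dye, MitoTracker Red and Annexin V Alexa Fluor 680. After compound addition they were imaged on a CQ1 microscope at 37°C and 5% CO2, and CellPathfinder machine-learning gating split them into Hoechst high-intensity objects or normal cells, normal cells into healthy, pyknosed or fragmented nuclei, and pyknosed cells into mitotic or apoptotic.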
SMILES,Population Apoptotic (%),Population Fragmented Nuclei (%),Population Healthy Nuclei (%),Population Hoechst High Intensity Objects (%),Population Membrane Permeable-Phenotype (%),Population Mitochondria Different-Phenotype (%),Population Mitotic Cells (%),Population Normal (%),Population Pyknosed Nuclei (%),Population Tubulin-Different-Phenotype (%)
COc1ccc2[nH]c(I)c(CCNC(C)=O)c2c1 [IODOMELATONIN],68% and 37%,19% and 11%,74% and 83%,2% and 0%,4% and 5%,3% and 1%,31% and 62%,97% and 99%,5%,1% and 2%
COC(=O)c1ccc2c(c1)NC(=O)/C2=C(\Nc1ccc(N(C)C(=O)CN2CCN(C)CC2)cc1)c1ccccc1 [NINTEDANIB],50% and 43.75%,2.42% and 2.88%,89.37% and 85.61%,0%,1.62% and 4.2%,0% and 14.29%,50% and 56.25%,100%,8.21% and 11.51%,1.89% and 2.52%
OCCCNc1cc(-c2ccnc(Nc3cccc(Cl)c3)n2)ccn1,88% and 80%,38% and 27%,52% and 51%,3% and 5%,8% and 10%,–,11% and 20%,97% and 94%,9% and 20%,4% and 5%
CCCCCC(O)/C=C/[C@H]1C(=O)CC(O)C1C/C=C\CCCC(=O)O (stereo partly specified),60% and 88%,28% and 15%,59% and 76%,1% and 0%,5% and 8%,4% and 6%,–,98% and 99%,12% and 8%,4% and 8%

# Same assay, conditions: human, 12 h, 1 µM, compound concentration 1 uM
row,SMILES,Total Cell Count
1,COc1ccc2[nH]c(I)c(CCNC(C)=O)c2c1 [IODOMELATONIN],282 and 156
2,COC(=O)c1ccc2c(c1)NC(=O)/C2=C(\Nc1ccc(N(C)C(=O)CN2CCN(C)CC2)cc1)c1ccccc1 [NINTEDANIB],414 and 139
3,OCCCNc1cc(-c2ccnc(Nc3cccc(Cl)c3)n2)ccn1,200 and 76
4,CCCCCC(O)/C=C/[C@H]1C(=O)CC(O)C1C/C=C\CCCC(=O)O (stereo partly specified),203 and 113

# Same assay, conditions: human, 12 h, 10 µM, compound concentration 10 uM
SMILES,Population Apoptotic (%),Population Fragmented Nuclei (%),Population Healthy Nuclei (%),Population Hoechst High Intensity Objects (%),Population Membrane Permeable-Phenotype (%),Population Mitochondria Different-Phenotype (%),Population Mitotic Cells (%),Population Normal (%),Population Pyknosed Nuclei (%),Population Tubulin-Different-Phenotype (%)
COc1ccc2[nH]c(I)c(CCNC(C)=O)c2c1 [IODOMELATONIN],77% and 80%,25% and 41%,64% and 54%,3% and 0%,2% and 10%,1% and 6%,22% and 20%,96% and 99%,9% and 3%,1% and 2%
COC(=O)c1ccc2c(c1)NC(=O)/C2=C(\Nc1ccc(N(C)C(=O)CN2CCN(C)CC2)cc1)c1ccccc1 [NINTEDANIB],48.33% and 44.44%,3.26% and 6.04%,72.3% and 74.18%,0%,21.97% and 30.37%,–,51.67% and 55.56%,100%,24.44% and 19.78%,64.79% and 29.63%
OCCCNc1cc(-c2ccnc(Nc3cccc(Cl)c3)n2)ccn1,85% and 91%,37% and 24%,56% and 64%,4% and 10%,46% and 47%,36% and 51%,14% and 8%,95% and 89%,6% and 11%,46% and 61%
CCCCCC(O)/C=C/[C@H]1C(=O)CC(O)C1C/C=C\CCCC(=O)O (stereo partly specified),71% and 66%,23% and 16%,69% and 73%,2%,8% and 10%,3% and 2%,28% and 33%,97%,7% and 9%,5% and 4%

# Same assay, conditions: human, 12 h, 10 µM, compound concentration 10 uM
row,SMILES,Total Cell Count
1,COc1ccc2[nH]c(I)c(CCNC(C)=O)c2c1 [IODOMELATONIN],231 and 134
2,COC(=O)c1ccc2c(c1)NC(=O)/C2=C(\Nc1ccc(N(C)C(=O)CN2CCN(C)CC2)cc1)c1ccccc1 [NINTEDANIB],491 and 182
3,OCCCNc1cc(-c2ccnc(Nc3cccc(Cl)c3)n2)ccn1,237 and 118
4,CCCCCC(O)/C=C/[C@H]1C(=O)CC(O)C1C/C=C\CCCC(=O)O (stereo partly specified),190 and 94

# Same assay, conditions: human, 24 h, 1 µM, compound concentration 1 uM
SMILES,Population Apoptotic (%),Population Fragmented Nuclei (%),Population Healthy Nuclei (%),Population Hoechst High Intensity Objects (%),Population Membrane Permeable-Phenotype (%),Population Mitochondria Different-Phenotype (%),Population Mitotic Cells (%),Population Normal (%),Population Pyknosed Nuclei (%),Population Tubulin-Different-Phenotype (%)
COc1ccc2[nH]c(I)c(CCNC(C)=O)c2c1 [IODOMELATONIN],86% and 80%,16% and 15%,75% and 78%,1%,3% and 8%,1% and 0%,13% and 20%,98%,8% and 5%,2%
COC(=O)c1ccc2c(c1)NC(=O)/C2=C(\Nc1ccc(N(C)C(=O)CN2CCN(C)CC2)cc1)c1ccccc1 [NINTEDANIB],35.56% and 50%,1.16% and 2.33%,90.15% and 79.07%,0%,1.07% and 1.47%,–,64.44% and 50%,100%,8.69% and 18.6%,1.28% and 1.47%
OCCCNc1cc(-c2ccnc(Nc3cccc(Cl)c3)n2)ccn1,96% and 94%,43% and 40%,43% and 33%,7%,10% and 16%,10% and 25%,4% and 5%,92%,13% and 25%,6% and 16%
CCCCCC(O)/C=C/[C@H]1C(=O)CC(O)C1C/C=C\CCCC(=O)O (stereo partly specified),86% and 90%,27% and 16%,63% and 74%,2% and 0%,3% and 5%,0% and 7%,13% and 9%,98% and 99%,8%,1% and 4%

# Same assay, conditions: human, 24 h, 1 µM, compound concentration 1 uM
row,SMILES,Total Cell Count
1,COc1ccc2[nH]c(I)c(CCNC(C)=O)c2c1 [IODOMELATONIN],354 and 179
2,OCCCNc1cc(-c2ccnc(Nc3cccc(Cl)c3)n2)ccn1,200 and 77
3,CCCCCC(O)/C=C/[C@H]1C(=O)CC(O)C1C/C=C\CCCC(=O)O (stereo partly specified),250 and 131

# Same assay, conditions: human, 24 h, 10 µM, compound concentration 10 uM
SMILES,Population Apoptotic (%),Population Fragmented Nuclei (%),Population Healthy Nuclei (%),Population Hoechst High Intensity Objects (%),Population Membrane Permeable-Phenotype (%),Population Mitochondria Different-Phenotype (%),Population Mitotic Cells (%),Population Normal (%),Population Pyknosed Nuclei (%),Population Tubulin-Different-Phenotype (%)
COc1ccc2[nH]c(I)c(CCNC(C)=O)c2c1 [IODOMELATONIN],95% and 88%,25% and 34%,66% and 59%,1%,4% and 7%,1% and 5%,4% and 11%,98%,8% and 5%,1% and 2%
COC(=O)c1ccc2c(c1)NC(=O)/C2=C(\Nc1ccc(N(C)C(=O)CN2CCN(C)CC2)cc1)c1ccccc1 [NINTEDANIB],62.5% and 65.62%,5.58% and 6.29%,63.02% and 57.14%,0%,6.23% and 9%,–,37.5% and 34.38%,100%,31.4% and 36.57%,63.93% and 46%
OCCCNc1cc(-c2ccnc(Nc3cccc(Cl)c3)n2)ccn1,88% and 95%,37% and 30%,50% and 49%,11% and 12%,34% and 43%,40% and 54%,12% and 4%,88% and 87%,12% and 20%,37% and 61%
CCCCCC(O)/C=C/[C@H]1C(=O)CC(O)C1C/C=C\CCCC(=O)O (stereo partly specified),100% and 90%,23% and 16%,66% and 74%,1% and 2%,6% and 5%,4% and 1%,0% and 10%,98% and 97%,9% and 8%,4% and 2%

# Same assay, conditions: human, 24 h, 10 µM, compound concentration 10 uM
row,SMILES,Total Cell Count
1,COc1ccc2[nH]c(I)c(CCNC(C)=O)c2c1 [IODOMELATONIN],273 and 153
2,COC(=O)c1ccc2c(c1)NC(=O)/C2=C(\Nc1ccc(N(C)C(=O)CN2CCN(C)CC2)cc1)c1ccccc1 [NINTEDANIB],484 and 175
3,OCCCNc1cc(-c2ccnc(Nc3cccc(Cl)c3)n2)ccn1,229 and 128
4,CCCCCC(O)/C=C/[C@H]1C(=O)CC(O)C1C/C=C\CCCC(=O)O (stereo partly specified),216 and 118

# Same assay, conditions: human, 48 h, 1 µM, compound concentration 1 uM
SMILES,Population Apoptotic (%),Population Fragmented Nuclei (%),Population Healthy Nuclei (%),Population Hoechst High Intensity Objects (%),Population Membrane Permeable-Phenotype (%),Population Mitochondria Different-Phenotype (%),Population Mitotic Cells (%),Population Normal (%),Population Pyknosed Nuclei (%),Population Tubulin-Different-Phenotype (%)
COc1ccc2[nH]c(I)c(CCNC(C)=O)c2c1 [IODOMELATONIN],92% and 86%,12% and 13%,79% and 81%,1%,5% and 4%,2%,7% and 13%,98%,7% and 5%,3%
COC(=O)c1ccc2c(c1)NC(=O)/C2=C(\Nc1ccc(N(C)C(=O)CN2CCN(C)CC2)cc1)c1ccccc1 [NINTEDANIB],57.5% and 53.12%,1.52% and 3.23%,89.14% and 83.87%,0%,2.1% and 4.33%,0.26% and 9.62%,42.5% and 46.88%,100%,9.35% and 12.9%,1.57% and 3.37%
OCCCNc1cc(-c2ccnc(Nc3cccc(Cl)c3)n2)ccn1,95% and 100%,56% and 59%,22% and 11%,16% and 12%,30%,14% and 20%,4% and 0%,83% and 87%,21% and 28%,26% and 10%
CCCCCC(O)/C=C/[C@H]1C(=O)CC(O)C1C/C=C\CCCC(=O)O (stereo partly specified),89% and 100%,19% and 13%,71% and 79%,2%,4% and 5%,3% and 4%,10% and 0%,97%,8% and 7%,2% and 3%

# Same assay, conditions: human, 48 h, 1 µM, compound concentration 1 uM
row,SMILES,Total Cell Count
1,COc1ccc2[nH]c(I)c(CCNC(C)=O)c2c1 [IODOMELATONIN],509 and 284
2,OCCCNc1cc(-c2ccnc(Nc3cccc(Cl)c3)n2)ccn1,227 and 99
3,CCCCCC(O)/C=C/[C@H]1C(=O)CC(O)C1C/C=C\CCCC(=O)O (stereo partly specified),334 and 189

# Same assay, conditions: human, 48 h, 10 µM, compound concentration 10 uM
SMILES,Population Apoptotic (%),Population Fragmented Nuclei (%),Population Healthy Nuclei (%),Population Hoechst High Intensity Objects (%),Population Membrane Permeable-Phenotype (%),Population Mitochondria Different-Phenotype (%),Population Mitotic Cells (%),Population Normal (%),Population Pyknosed Nuclei (%),Population Tubulin-Different-Phenotype (%)
COc1ccc2[nH]c(I)c(CCNC(C)=O)c2c1 [IODOMELATONIN],97% and 100%,21% and 29%,68% and 65%,2% and 0%,5% and 7%,0% and 5%,2% and 0%,97% and 99%,9% and 5%,2% and 4%
COC(=O)c1ccc2c(c1)NC(=O)/C2=C(\Nc1ccc(N(C)C(=O)CN2CCN(C)CC2)cc1)c1ccccc1 [NINTEDANIB],78.69% and 91.94%,1.9% and 1.52%,54.63% and 51.52%,0.24% and 0%,1.74% and 8.82%,29.13% and 51.47%,21.31% and 8.06%,99.76% and 100%,43.47% and 46.97%,69.57% and 76.47%
OCCCNc1cc(-c2ccnc(Nc3cccc(Cl)c3)n2)ccn1,94% and 96%,47% and 50%,31% and 25%,21% and 23%,43% and 65%,45% and 34%,5% and 4%,78% and 76%,21% and 24%,45% and 65%
CCCCCC(O)/C=C/[C@H]1C(=O)CC(O)C1C/C=C\CCCC(=O)O (stereo partly specified),89% and 100%,23% and 21%,67% and 70%,3% and 2%,6% and 7%,3%,10% and 0%,96% and 97%,9% and 7%,4% and 3%

# Same assay, conditions: human, 48 h, 10 µM, compound concentration 10 uM
row,SMILES,Total Cell Count
1,COc1ccc2[nH]c(I)c(CCNC(C)=O)c2c1 [IODOMELATONIN],373 and 209
2,OCCCNc1cc(-c2ccnc(Nc3cccc(Cl)c3)n2)ccn1,223 and 134
3,CCCCCC(O)/C=C/[C@H]1C(=O)CC(O)C1C/C=C\CCCC(=O)O (stereo partly specified),302 and 161

# — ChEMBL document CHEMBL5724801, “EUbOPEN Chemogenomics Library - Multiplex” (2024)
